Results from PubChem BioAssay.
Activity calls are given as the source filed them.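 The calls were made as follows, unless noted: active = compounds giving at least 50% inhibition in the cell-based MKP-3 phosphatase rescue imaging test; inactive = the rest.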

Key:
[1] = inhibitors of TNFa-induced NFkB p65 translocation, primary screen, imaging, HUVEC, MLSMR starter and 10KST1 sets (AID 438;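 active = inhibition above 20% together with a positive visual image hit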;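 also: compound added about 3h40 before a 20 min TNFalpha stimulation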;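 as to inhibition: signal is the nuclear over cytoplasmic p65 intensity ratio per well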); details: HUVEC TNFa-induced p65 nuclear translocation; cell count: measured here: nuclei count (cytotoxicity indicator), at 2.08 µM; inhibition: at 2 µM, stronger effect = higher value, 0% TNFa-plus-vehicle, 100% no-TNFa wells
[2] = endothelial E-selectin expression blockers – imaging, HUVEC, immunofluorescence, MLSMR starter and 10KST1 sets, primary screen (AID 487;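 active = visually confirmed hit in the image check and inhibition above 20%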;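 as to inhibition: signal is fraction of cell area covered by stained E-selectin grains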;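 as to nuclei count: 100% = median nuclei count of all wells on the same plate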); details: HUVEC TNFalpha-induced E-selectin immunofluorescence imaging, at 2 µM; inhibition: stronger effect = higher value; nuclei count: measured here: cell number, toxicity
[3] = Primary imaging screen for DUSP6 inhibitors that restore phospho-Erk in transfected HeLa cells, chemical complementation (AID 609); details: HeLa MKP-3 transfected, phospho-Erk imaging KS statistic, at 10 µM, cells stimulated with TPA for 15 min;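 as to inhibition: phospho-Erk level distribution per well compared with pooled transfected vehicle control wells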
[4] = target: Dual specificity protein phosphatase 6 (Homo sapiens) (UniProt Q16828); experiment: as above; details: HeLa MKP-3 transfected, phospho-Erk imaging KS statistic; at 10 µM; stronger effect = higher value; cells stimulated with TPA for 15 min
[5] = target: Voltage-gated potassium channel subunit beta-2 (Rattus norvegicus) (UniProt P62483); experiment: inhibitors of rat Kvbeta2 reductase activity – biochemical, NADPH fluorescence, primary screen (AID 622;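 active = fluorescence slope higher than the sample average by over 3 SD, cut at about -0.22 in these data, passing the limit was not always enough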;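 also: slope of raw intensity against log time taken from 70 to 1610 s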); details: recombinant KvBeta, 4-cyanobenzaldehyde reduction, at 10 µM, stronger effect = higher value
[6] = target: Voltage-gated potassium channel subunit beta-2 (Rattus norvegicus) (UniProt P62483); experiment: enhancers of rat Kvbeta2 NADPH turnover – biochemical, NADPH fluorescence, primary screen (AID 623;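 active = NADPH fluorescence slope more negative than the mean of all samples by about 3 SD, 99.7% confidence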;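 also: fluorescence intensity change per second fitted from 20 to 320 s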); details: Recombinant KvBeta, NADPH fluorescence decrease slope, 10 min; at 10 µM; stronger effect = lower value
[7] = target: Alpha-2C adrenergic receptor (Homo sapiens) (UniProt P18825); experiment: compounds altering alpha2C-coupled GIRK flux – cell-based, HEK293 alpha2C/GIRK1/2, thallium flux, primary screen (AID 624;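 active = fluorescence slope after compound addition differing from the mean of all screened samples at 99.7% confidence, in either direction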;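 also: slope of fluorescence ratio to pre-addition baseline per second over 15 to 24 s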); details: thallium flux BTC fluorescence, at 10 µM, actives lie on both sides
[8] = inhibitors of larval lipid processing in zebrafish, primary screen, whole organism, PED6 fluorescence, gall bladder and intestine (AID 686;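 active = a full or partial loss of lipid-probe fluorescence in the fish gall bladder, intestine or both, judged by eye; inactive = no fluorescence loss, or compound toxic to the fish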;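 also: larvae 5 to 7 days old with five fish per well; signal comes from phospholipase A2 cleavage of quenched PED6 carried via bile; overnight exposure to compound and PED6 before scoring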); details: Zebrafish larvae PED6 lipid processing, fluorescence scoring; screened at 20 µM (by protocol)
Outline: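 Test system – live zebrafish larvae aged 5-7 days, whole organism · Buffer or medium – E3 fish medium · Reagent – quenched phospholipase substrate PED6, 100 nM final, ingested by larvae · Doses – 20 µM single dose · Incubation – overnight compound and PED6 incubation · Technique – visual fluorescence microscopy scoring of gall bladder, gut · Read-out basis – visual per-well fluorescence inhibition score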

[9] = loss of swimming-algae plug formation – whole organism, Chlamydomonas reinhardtii, WT vs cilia-less mutant, absorbance, 96-well, primary screen (AID 463189;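 active = inhibition at or above 50% relative to wild type and mutant plate controls; inactive = inhibition below 50%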;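 also: 0% = wild type cc124 cells in DMSO and 100% = ciliumless bld1 mutant cells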); details: Chlamydomonas reinhardtii gravitaxis, OD600 absorbance, 2 days; at 10 µM; stronger effect = higher value
[10] = measured here: cell density z-score
[11] = measured here: nuclear c-Myc green intensity z-score
[12] = measured here: nuclear pErk red intensity z-score, stronger effect = higher value

Voltage-gated potassium channel subunit beta-2 (Rattus norvegicus), sequence (P62483 whole entry, looked up): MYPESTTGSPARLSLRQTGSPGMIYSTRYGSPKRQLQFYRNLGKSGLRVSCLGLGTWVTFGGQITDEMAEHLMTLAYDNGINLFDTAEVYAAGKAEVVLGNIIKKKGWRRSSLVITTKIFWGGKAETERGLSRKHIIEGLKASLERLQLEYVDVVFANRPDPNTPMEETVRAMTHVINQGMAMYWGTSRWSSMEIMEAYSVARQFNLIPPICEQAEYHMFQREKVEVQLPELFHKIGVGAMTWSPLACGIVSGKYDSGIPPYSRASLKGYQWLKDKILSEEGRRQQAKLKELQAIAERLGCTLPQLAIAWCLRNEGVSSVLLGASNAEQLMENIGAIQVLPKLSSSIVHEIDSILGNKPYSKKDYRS
Alpha-2C adrenergic receptor (Homo sapiens), sequence (P18825 whole entry, looked up): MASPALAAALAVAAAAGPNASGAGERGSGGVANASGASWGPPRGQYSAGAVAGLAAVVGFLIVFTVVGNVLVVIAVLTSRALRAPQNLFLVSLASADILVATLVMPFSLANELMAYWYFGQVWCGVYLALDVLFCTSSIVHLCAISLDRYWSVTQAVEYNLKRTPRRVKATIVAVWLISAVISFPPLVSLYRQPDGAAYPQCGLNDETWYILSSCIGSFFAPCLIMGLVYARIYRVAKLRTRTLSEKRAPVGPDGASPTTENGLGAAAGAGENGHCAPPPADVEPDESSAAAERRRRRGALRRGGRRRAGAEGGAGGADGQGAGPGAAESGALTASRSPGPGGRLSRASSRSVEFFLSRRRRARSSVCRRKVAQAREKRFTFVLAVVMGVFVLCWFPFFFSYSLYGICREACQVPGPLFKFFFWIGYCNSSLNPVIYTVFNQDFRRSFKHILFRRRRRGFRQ
Dual specificity protein phosphatase 6 (Homo sapiens), sequence (Q16828 whole entry, looked up): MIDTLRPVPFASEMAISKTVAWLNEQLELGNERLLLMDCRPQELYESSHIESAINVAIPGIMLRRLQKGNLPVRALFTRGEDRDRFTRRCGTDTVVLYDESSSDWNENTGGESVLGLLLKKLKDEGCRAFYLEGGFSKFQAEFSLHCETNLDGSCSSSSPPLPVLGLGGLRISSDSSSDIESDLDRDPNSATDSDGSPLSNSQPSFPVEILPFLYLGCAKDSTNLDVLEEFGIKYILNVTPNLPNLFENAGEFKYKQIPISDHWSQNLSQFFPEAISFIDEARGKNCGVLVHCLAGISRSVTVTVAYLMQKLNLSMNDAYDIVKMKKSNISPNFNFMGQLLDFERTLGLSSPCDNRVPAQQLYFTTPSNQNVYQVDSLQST

Row | SMILES | cell count [1] | inhibition [1] | inhibition [2] | nuclei count [2] | z-score [3, 10] | z-score [3, 11] | z-score [3, 12] | inhibition [4] | fluorescence slope [5] | NADPH fluorescence slope [6] | slope [7] | outcome [8] | inhibition [9]
1 | Nc1nonc1-c1noc(N2CCOCC2)n1 | 306 | -10.9% (inactive) | -42.1% (inactive) | 106% | 0.592 | 0.125 | 0.227 | -12.3% (inactive) | -0.281 (inactive) | 1e-05 (inactive) | 0.00528 (inactive) | inactive | 17.1% (inactive)
2 | Cc1c(C(Nc2ccccn2)c2ccccc2)c(=O)n(-c2ccccc2)n1C (centres undefined) | 522 | -5.3% (inactive) | -96.1% (inactive) | 136% | -0.885 | 0.0466 | 1.12 | -9.7% (inactive) | -0.508 (inactive) | -9.6e-05 (inactive) | 0.00524 (inactive) | inactive | 23.1% (inactive)
3 | C=CCN(C(=O)CCC(=O)O)C1CC(=O)N(c2ccc(OCCC)cc2)C1=O (centres undefined) | 454 | -10.8% (inactive) | -213% (inactive) | 223% | 0.015 | -1.26 | -0.0284 | -2.29% (inactive) | -0.384 (inactive) | -2.5e-05 (inactive) | 0.00464 (inactive) | inactive | 6.01% (inactive)
4 | Cc1cc(COc2ccccc2OCCN2CCN(C)CC2)no1 | 551 | -2.5% (inactive) | -128% (inactive) | 134% | 0.378 | -1.63 | 0.134 | 5.95% (inactive) | -0.514 (inactive) | -6.1e-05 (inactive) | 0.0049 (inactive) | inactive | 9.35% (inactive)
5 | CCCCOC(=O)Nc1ccc(S(=O)(=O)Nc2nc(C)cc(C)n2)cc1 | 515 | -10.1% (inactive) | -17.4% (inactive) | 128% | 0.944 | 1.82 | -0.786 | 2.92% (inactive) | -0.439 (inactive) | -1.7e-05 (inactive) | 0.00517 (inactive) | inactive | -15.6% (inactive)
6 | CCCCc1ccc(NC(=O)CSC2=C(C#N)C(c3ccco3)C3=C(CCCC3=O)N2)cc1 (centres undefined) | 384 | -8% (inactive) | -114% (inactive) | 151% | 0.415 | 1.7 | -0.943 | 7.42% (inactive) | -0.44 (inactive) | -9.7e-05 (inactive) | 0.00706 (inactive) | inactive | -5.66% (inactive)
7 | Cc1ccc(SCc2nnc(N)s2)cc1 | 580 | -16.4% (inactive) | 29.9% (inactive) | 161% | -0.876 | -0.003 | 0.564 | -15% (inactive) | -0.396 (inactive) | -5.4e-05 (inactive) | 0.00821 (inactive) | inactive | 7.17% (inactive)
8 | Cn1c(OCc2ccco2)nc2c1c(=O)n(Cc1ccc(Cl)c(Cl)c1)c(=O)n2C | 642 | -4.4% (inactive) | 12.6% (inactive) | 136% | 1.05 | 0.078 | -0.436 | 0.671% (inactive) | -0.521 (inactive) | -4.1e-05 (inactive) | 0.00511 (inactive) | inactive | -1.38% (inactive)
9 | Cn1c(NCc2ccco2)nc2c1c(=O)n(Cc1ccc(Cl)c(Cl)c1)c(=O)n2C | 615 | -3.6% (inactive) | -47.4% (inactive) | 147% | -0.044 | 0.293 | 1.11 | -1.12% (inactive) | -0.511 (inactive) | -6.1e-05 (inactive) | 0.00544 (inactive) | inactive | 48.3% (inactive)
10 | CC1(C)Nc2ccc(O)cc2-c2c1ssc2=S | 403 | -28.2% (inactive) | -198% (inactive) | 193% | -0.436 | -0.817 | -1.32 | -0.624% (inactive) | -0.316 (inactive) | 3.7e-06 (inactive) | 0.00209 (inactive) | inactive | -1.08% (inactive)
11 | CCOC(=O)c1cc2cc(OC)ccc2[nH]1 | 596 | -5.3% (inactive) | -44.6% (inactive) | 87.4% | -0.384 | 1.83 | 0.163 | 5.57% (inactive) | -0.497 (inactive) | -9.6e-05 (inactive) | 0.00467 (inactive) | inactive | 26.5% (inactive)
12 | CC1(C)Cc2c(sc3c4nnnn4c4nnnn4c23)CO1 | 634 | -12.5% (inactive) | -30.9% (inactive) | 164% | 0.452 | 0.0526 | 0.417 | 20.8% (inactive) | -0.493 (inactive) | -9.6e-05 (inactive) | 0.0051 (inactive) | inactive | 27.1% (inactive)
13 | CCN1C(=O)CC(N2CCN(c3ccc(OC)cc3)CC2)C1=O (centres undefined) | 489 | -27.6% (inactive) | -368% (inactive) | 154% | 1.11 | -0.53 | -0.692 | 16.1% (inactive) | -0.537 (inactive) | -6.5e-05 (inactive) | 0.00497 (inactive) | inactive | 5.49% (inactive)
